Test results: ChEMBL document CHEMBL4396873, “Discovery of Potent, Selective, and Short-Acting Peptidic V2 Receptor Agonists” (J Med Chem, 2019)
Active and inactive are the calls of the source. The calls are words filed in the database; no cut-off is given here. Numbered stars: 1 amine (or outer) side, 2 acyl side, 3 side chain; on linkers, the order of the positions; unused ones are H or OH. Bridge positions count the residues as written; N and C are the ends. Square brackets hold non-standard residues; d marks the D form. Peptide text beside a SMILES is read from it. * marks the point of attachment. Phe(4-Cl) = N[C@@H](Cc1ccc(Cl)cc1)C(=O)O; Phe(4-F) = N[C@@H](Cc1ccc(F)cc1)C(=O)O; Phe(4-Me) = Cc1ccc(C[C@H](N)C(=O)O)cc1; 2Thi = N[C@@H](Cc1cccs1)C(=O)O; X4 = N=C(N)NCCC[C@@H](CO)N*; X2 = N=C(N)NCCC[C@H](CO)N*; Agmatine = N=C(N)NCCCCN*; X1 = O=C(CCC[*:2])[*:1]

Key:
[1] = Non-renal clearance in nephrectomized Sprague-Dawley rat at 0.1 mg/kg, iv administered as cassette dose by LC-MS/MS analysis; type: ADME, organism-based; settings: in vivo
[2] = Protein binding in rat plasma at 200 to 1000 ng/ml measured after 15 mins by UC-LC/MS/MS analysis; type: ADME, cell-free; settings: read-out: PPB (converted)
Method in brief: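 Peptide spiked into rat plasma to final 200-1000 ng/mL, incubated 15 min at 37 °C, ultracentrifuged at 773,000 xg for 30 min at 37 °C; middle-layer sample quantified by LC/MS/MS; binding (%) = (Ci − Cm)/Ci × 100; quadruplicate.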

Vasopressin V2 receptor = Vasopressin V2 receptor (Rattus norvegicus, UniProt Q00788); test: Agonist activity at recombinant rat V2 receptor expressed in HEK293 cells measured after 5 hrs by cAMP response element driven luciferase reporter gene assay; type: functional, cell-based
[3] = Clearance in iv dosed over hydrated human; type: ADME, organism-based; settings: in vivo
[4] = Clearance in severe renal impairment patent; type: ADME; settings: human
Oxytocin receptor = molecular target: T1, Oxytocin receptor (Homo sapiens, UniProt P30559); test: Agonist activity at human OTR stably expressed in CHOK1 cells by NFAT-luciferase reporter gene assay; type: cell-based
T1 sequence (P30559 whole entry): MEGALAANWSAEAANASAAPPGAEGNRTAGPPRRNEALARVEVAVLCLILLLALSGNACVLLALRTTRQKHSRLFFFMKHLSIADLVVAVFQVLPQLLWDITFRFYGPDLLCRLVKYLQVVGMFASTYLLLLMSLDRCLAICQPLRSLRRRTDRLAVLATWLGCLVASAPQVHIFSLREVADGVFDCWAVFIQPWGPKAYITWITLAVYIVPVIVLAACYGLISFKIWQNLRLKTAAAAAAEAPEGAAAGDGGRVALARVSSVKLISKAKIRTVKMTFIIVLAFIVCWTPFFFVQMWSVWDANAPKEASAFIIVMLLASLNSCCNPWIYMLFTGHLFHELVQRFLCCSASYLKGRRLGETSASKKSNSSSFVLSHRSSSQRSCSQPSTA

Vasopressin V1a receptor = Vasopressin V1a receptor (Homo sapiens, UniProt P37288); test: Agonist activity at recombinant human V1a receptor expressed in HEK293 cells up to 1000 nM measured after 5 hrs by luciferase reporter gene assay; type: cell-based; settings: hek293, 5 h
[5] = Clearance in Sprague-Dawley rat at 0.1 mg/kg, iv administered as cassette dose by LC-MS/MS analysis; type: ADME, organism-based; settings: in vivo
[6] = molecular target: T2, Oxytocin receptor (Homo sapiens) (UniProt P30559); test: Agonist activity at human OTR stably expressed in CHOK1 cells by NFAT-luciferase reporter gene assay relative to control; type: cell-based
T2 sequence (whole entry): T1 sequence (P30559 whole entry)

[7] = molecular target: T2, Oxytocin receptor (Homo sapiens); test: Agonist activity at human OTR stably expressed in CHOK1 cells up to 10000 nM by NFAT-luciferase reporter gene assay; type: cell-based
[8] = molecular target: Vasopressin V2 receptor (Rattus norvegicus) (UniProt Q00788); test: Agonist activity at recombinant rat V2 receptor expressed in HEK293 cells measured after 5 hrs by cAMP response element driven luciferase reporter gene assay relative to control; type: functional, cell-based
[9] = Elimination half life in Sprague-Dawley rat at 0.1 mg/kg, iv administered as cassette dose by LC-MS/MS analysis; type: ADME, organism-based; settings: in vivo, read-out: beta t1/2
Rattus norvegicus [10] = test: Antidiuretic activity in hydrated-euvolemic Sprague-Dawley rat assessed as suppression of urine output administered as iv infusion for 180 mins measured during compound dosing; type: functional, organism-based
Rattus norvegicus [11] = test: Antidiuretic activity in hydrated-euvolemic Sprague-Dawley rat assessed as effective plasma concentration causing half-maximal suppression of urine output administered as iv infusion for 180 mins measured during compound dosing; type: functional, organism-based; settings: 3 h
Rattus norvegicus [12] = test: Antidiuretic activity in hydrated-euvolemic Sprague-Dawley rat assessed as suppression of urine output by measuring cumulative urine weight administered as iv infusion for 180 mins measured during compound dosing; type: functional
Rattus norvegicus [13] = test: Antidiuretic activity in hydrated-euvolemic Sprague-Dawley rat assessed as suppression of urine output by measuring cumulative urine weight at 30 to 100 pM administered as iv infusion for 180 mins measured up to 300 mins; type: functional
Rattus norvegicus [14] = test: Antidiuretic activity in hydrated-euvolemic Sprague-Dawley rat assessed as suppression of urine output at MED administered as iv infusion for 180 mins measured during compound dosing relative to control; type: functional
[15] = Half life in iv dosed Sprague-Dawley rat by LC-MS/MS analysis; type: ADME, organism-based; settings: in vivo
Rattus norvegicus [16] = test: Antidiuretic activity in hydrated-euvolemic Sprague-Dawley rat assessed as suppression of urine output at 30 to 100 pM administered as iv infusion for 180 mins measured within 1 hr; type: functional, organism-based
Rattus norvegicus [17] = test: Antidiuretic activity in hydrated-euvolemic Sprague-Dawley rat assessed as suppression of urine output at 30 pM administered as iv infusion for 180 mins measured immediately; type: functional, organism-based
Rattus norvegicus [18] = test: Antidiuretic activity in hydrated-euvolemic Sprague-Dawley rat assessed as suppression of urine output by measuring cumulative urine weight at 30 pM administered as iv infusion for 180 mins measured up to 300 mins; type: functional
Rattus norvegicus [19] = test: Antidiuretic activity in hydrated-euvolemic Sprague-Dawley rat assessed as suppression of urine output at 30 pM administered as iv infusion for 180 mins measured after 5 hrs; type: functional, organism-based
Rattus norvegicus [20] = test: Antidiuretic activity in iv dosed rat assessed as suppression of urine output relative to control; type: functional

Chain of Vasopressin V1a receptor (P37288 whole entry): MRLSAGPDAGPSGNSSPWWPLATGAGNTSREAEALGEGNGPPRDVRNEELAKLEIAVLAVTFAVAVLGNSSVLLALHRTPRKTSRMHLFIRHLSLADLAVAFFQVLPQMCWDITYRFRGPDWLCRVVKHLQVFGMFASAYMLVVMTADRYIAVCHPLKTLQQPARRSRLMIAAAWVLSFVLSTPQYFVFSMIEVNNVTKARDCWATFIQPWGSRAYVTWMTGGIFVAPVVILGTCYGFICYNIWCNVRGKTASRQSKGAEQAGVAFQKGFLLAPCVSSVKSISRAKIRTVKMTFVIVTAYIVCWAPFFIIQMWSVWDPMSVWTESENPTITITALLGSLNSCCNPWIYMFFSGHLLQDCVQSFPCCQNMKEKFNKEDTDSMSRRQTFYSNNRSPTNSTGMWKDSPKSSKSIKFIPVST
Chain of Vasopressin V2 receptor (Rattus norvegicus) (Q00788 whole entry): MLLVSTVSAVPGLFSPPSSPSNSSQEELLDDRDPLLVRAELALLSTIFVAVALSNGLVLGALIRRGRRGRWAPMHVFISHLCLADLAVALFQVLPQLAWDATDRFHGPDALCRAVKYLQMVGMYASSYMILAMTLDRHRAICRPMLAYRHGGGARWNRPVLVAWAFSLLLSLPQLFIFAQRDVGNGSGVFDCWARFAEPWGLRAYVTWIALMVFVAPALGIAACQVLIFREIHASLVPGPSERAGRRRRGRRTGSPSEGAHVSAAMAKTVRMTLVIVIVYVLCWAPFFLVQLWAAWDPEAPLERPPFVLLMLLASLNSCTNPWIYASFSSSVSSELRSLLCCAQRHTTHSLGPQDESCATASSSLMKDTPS
Chain of Vasopressin V2 receptor (Q00788 whole entry): as above

SMILES	CL [1] [%]	fraction unbound at […] [2]	EC50 (Oxytocin receptor) [nM]	Activity (Vasopressin V1a receptor)	clearance [5] [mL/min/kg]	also measured
NC(=O)CC[C@@H]1NC(=O)[C@H](Cc2ccccc2)NC(=O)[C@H](Cc2ccc(O)cc2)NC(=O)CCSSC[C@@H](C(=O)N2CCC[C@H]2C(=O)N[C@H](CCCN=C(N)N)C(=O)NCC(N)=O)NC(=O)[C@H](CC(N)=O)NC1=O [DESMOPRESSIN]	11	0.59	–	–	–	EC50 (Vasopressin V2 receptor): 0.03 nM; clearance [3]: 1.7 mL/min/kg; clearance [4]: 0.69 mL/min/kg
CC(C)[C@@H]1NC(=O)[C@H](Cc2ccc(F)cc2)NC(=O)[C@H](Cc2ccc(Cl)cc2)NC(=O)CCCSC[C@@H](C(=O)N2CCC[C@H]2C(=O)N[C@@H](CO)CCCNC(=N)N)NC(=O)[C@H](CC(N)=O)NC1=O ([Phe(4-Cl)][Phe(4-F)]VNCP-X2; linker N-5 via X1)	–	0.07	> 10000	Not Active	3.8	–
CC(C)[C@@H]1NC(=O)[C@H](Cc2cccs2)NC(=O)[C@H](Cc2ccc(Cl)cc2)NC(=O)CCCSC[C@@H](C(=O)N2CCC[C@H]2C(=O)N[C@H](CO)CCCNC(=N)N)NC(=O)[C@H](CC(N)=O)NC1=O ([Phe(4-Cl)][2Thi]VNCP-X4; linker N-5 via X1)	–	0.19	> 10000	Not Active	8.1	–
CC(C)[C@@H]1NC(=O)[C@H](Cc2cccs2)NC(=O)[C@H](Cc2ccc(Cl)cc2)NC(=O)CCCSC[C@@H](C(=O)N2CSC[C@H]2C(=O)N[C@H](CCCNC(=N)N)C(=O)NCc2ccccc2)NC(=O)[C@H](CC(N)=O)NC1=O	100	0.09	140	Not Active	38	Efficacy [6]: 32%
CC(C)[C@@H]1NC(=O)[C@H](Cc2cccs2)NC(=O)[C@H](Cc2ccc(Cl)cc2)NC(=O)CCCSC[C@@H](C(=O)N2CCC[C@H]2C(=O)NCCCCNC(=N)N)NC(=O)[C@H](CC(N)=O)NC1=O ([Phe(4-Cl)][2Thi]VNCP-Agmatine; linker N-5 via X1)	57	0.15	–	Not Active	14	Activity [7]: inactive; EC50 (Vasopressin V2 receptor): 0.02 nM; Efficacy [8]: 99%; half-life [9]: 16 min; Activity (Rattus norvegicus [10]): Dose-dependent effect; EC50 (Rattus norvegicus [11]): 0.00064 nM; Activity (Rattus norvegicus [12]): 5 g; Activity (Rattus norvegicus [13]): 1.3 g; Activity (Rattus norvegicus [14]): 80%; half-life [15]: 20 min; Activity (Rattus norvegicus [16]): inactive; Activity (Rattus norvegicus [17]): inactive
Cc1ccc(C[C@@H]2NC(=O)CCCSC[C@@H](C(=O)N3CCC[C@H]3C(=O)N[C@@H](CO)CCCNC(=N)N)NC(=O)[C@H](CC(N)=O)NC(=O)[C@H](C(C)C)NC(=O)[C@H](Cc3cccs3)NC2=O)cc1 ([Phe(4-Me)][2Thi]VNCP-X2; linker N-5 via X1)	30	0.32	> 10000	Not Active	5.3	–
N=C(N)NCCC[C@@H](NC(=O)[C@@H]1CCCN1C(=O)[C@@H]1CSSCCC(=O)N[C@@H](Cc2ccc(O)cc2)C(=O)N[C@@H](Cc2ccccc2)C(=O)N[C@@H](CCC(N)=O)C(=O)N[C@@H](CC(N)=O)C(=O)N1)C(=O)NCC(N)=O [DESMOPRESSIN]	–	–	–	–	–	Efficacy [8]: 100%; EC50 (Rattus norvegicus [11]): 0.00032 nM; Activity (Rattus norvegicus [12]): 5.2 g; Activity (Rattus norvegicus [18]): 0.99 g; Activity (Rattus norvegicus [14]): 80%; Activity (Rattus norvegicus [19]): Active; Activity (Rattus norvegicus [20]): 48%
